Measurements taken from PubChem BioAssay.
The source made the active and inactive calls.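 The calls were made as follows, unless noted: active = fluorescence slope after compound addition differing from the mean of all tested samples at 99.7% confidence, mostly higher but some lower; inactive = the rest.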

Tests used:
[1] = inhibitors of TNFa-induced NFkB p65 translocation, primary screen, imaging, HUVEC, MLSMR starter and 10KST1 sets (AID 438;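 active = inhibition above 20% together with a positive visual image hit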;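 also: compound added about 3h40 before a 20 min TNFalpha stimulation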;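 as to inhibition: signal is the nuclear over cytoplasmic p65 intensity ratio per well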); details: HUVEC TNFa-induced p65 nuclear translocation; cell count: measured here: nuclei count (cytotoxicity indicator), at 2.08 µM; inhibition: at 2 µM, stronger effect = higher value, 0% TNFa-plus-vehicle, 100% no-TNFa wells
[2] = reduction of polyQ htt aggregates in cells – imaging, exon1htt(103Q)mCFP cells, high-content imaging, primary screen (AID 483;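 active = visual image review flags a hit and inhibition of aggregation exceeds 20%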;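 also: compound exposure lasted 3 days before fixation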;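 as to nuclei count: percent of the per-plate median nuclei count of sample wells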); details: exon1htt(103Q)mCFP cell line, aggregate imaging, at 2 µM; inhibition of aggregation: stronger effect = higher value; nuclei count: measured here: cell count, toxicity
[3] = endothelial E-selectin expression blockers – imaging, HUVEC, immunofluorescence, MLSMR starter and 10KST1 sets, primary screen (AID 487;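 active = visually confirmed hit in the image check and inhibition above 20%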;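 as to inhibition: signal is fraction of cell area covered by stained E-selectin grains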;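 as to nuclei count: 100% = median nuclei count of all wells on the same plate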); details: HUVEC TNFalpha-induced E-selectin immunofluorescence imaging, at 2 µM; inhibition: stronger effect = higher value; nuclei count: measured here: cell number, toxicity
[4] = biological target: Voltage-gated potassium channel subunit beta-2 (Rattus norvegicus) (UniProt P62483); experiment: inhibitors of rat Kvbeta2 reductase activity – biochemical, NADPH fluorescence, primary screen (AID 622;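 active = fluorescence slope higher than the sample average by over 3 SD, cut at about -0.22 in these data, passing the limit was not always enough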;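 also: slope of raw intensity against log time taken from 70 to 1610 s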); details: recombinant KvBeta, 4-cyanobenzaldehyde reduction, at 10 µM, stronger effect = higher value
[5] = biological target: Voltage-gated potassium channel subunit beta-2 (Rattus norvegicus) (UniProt P62483); experiment: enhancers of rat Kvbeta2 NADPH turnover – biochemical, NADPH fluorescence, primary screen (AID 623;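 active = NADPH fluorescence slope more negative than the mean of all samples by about 3 SD, 99.7% confidence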;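 also: fluorescence intensity change per second fitted from 20 to 320 s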); details: Recombinant KvBeta, NADPH fluorescence decrease slope, 10 min; at 10 µM; stronger effect = lower value
[6] = biological target: Muscarinic acetylcholine receptor M4 (Homo sapiens) (UniProt P08173); experiment: M4-linked GIRK flux change, two-sided – cell-based, HEK293 M4/GIRK, thallium flux, BTC-AM, M4 allosteric agonist project, primary screen (AID 625); details: at 10 µM, actives lie on both sides;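 also: thallium influx through GIRK channels coupled to M4 in HEK293 cells with BTC-AM dye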
Summary of the method: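 System: HEK293 cells with M4 receptor and GIRK channels | Incubation: Cells overnight at 37 °C, BTC-AM loading 1 h, reads 2 min total | Technique: Kinetic BTC-AM fluorescence sampled at 1 Hz, 10 s pre-addition baseline | Measure: Post-addition slope, 15–24 s, of baseline-normalized fluorescence | Control set: Carbachol positive, DMSO negative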

[7] = blockers of RIG-like receptor reporter activation – cell-based, Sendai virus stimulus, luciferase, 10K MLSCN set, TLR/RLR signaling modifier project, primary screen (AID 602276;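 active = inhibition at or above 50% at 10 µM; inactive = inhibition below 50%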;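 also: firefly luciferase from ISG56 promoter only with Renilla not read in this screen; 0% = Sendai virus plus DMSO and 100% = medium plus DMSO without virus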); details: HEK293 RL24 IRF3 luciferase reporter, at 10 µM, stronger effect = higher value
[8] = TLR3 IRF3 reporter activation blockers – cell-based, poly I:C stimulus, luciferase, 10K MLSCN set, primary screen (AID 602277;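 active = inhibition of the reporter signal at or above 50%; inactive = inhibition below 50%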); details: HEK293-TLR3 RL24 IRF3 luciferase reporter, at 10 µM, stronger effect = higher value

Chain of Muscarinic acetylcholine receptor M4 (Homo sapiens) (P08173 whole entry, looked up): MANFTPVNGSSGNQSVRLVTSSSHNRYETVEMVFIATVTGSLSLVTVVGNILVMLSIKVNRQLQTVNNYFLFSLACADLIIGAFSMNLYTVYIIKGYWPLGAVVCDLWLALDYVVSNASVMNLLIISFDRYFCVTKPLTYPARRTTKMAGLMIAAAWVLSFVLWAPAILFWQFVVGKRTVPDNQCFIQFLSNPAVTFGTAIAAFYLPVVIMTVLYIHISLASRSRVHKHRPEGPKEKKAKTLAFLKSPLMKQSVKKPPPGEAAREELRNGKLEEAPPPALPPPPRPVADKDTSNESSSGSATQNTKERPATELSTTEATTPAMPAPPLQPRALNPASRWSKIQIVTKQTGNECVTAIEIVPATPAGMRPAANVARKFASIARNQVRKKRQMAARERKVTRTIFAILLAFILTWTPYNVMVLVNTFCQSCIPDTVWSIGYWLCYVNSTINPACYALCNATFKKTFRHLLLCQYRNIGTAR
Chain of Voltage-gated potassium channel subunit beta-2 (Rattus norvegicus) (P62483 whole entry, looked up): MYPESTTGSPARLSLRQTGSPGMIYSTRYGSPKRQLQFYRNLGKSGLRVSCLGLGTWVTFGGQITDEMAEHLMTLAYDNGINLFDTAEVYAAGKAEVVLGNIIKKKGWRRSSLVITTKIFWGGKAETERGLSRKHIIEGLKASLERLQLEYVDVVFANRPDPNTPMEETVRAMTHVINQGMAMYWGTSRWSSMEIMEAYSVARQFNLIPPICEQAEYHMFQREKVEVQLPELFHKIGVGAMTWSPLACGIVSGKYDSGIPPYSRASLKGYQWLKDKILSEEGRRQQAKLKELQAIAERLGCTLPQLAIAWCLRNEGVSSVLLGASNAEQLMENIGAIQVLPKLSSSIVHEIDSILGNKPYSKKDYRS

Row | SMILES | cell count [1] | inhibition [1] | inhibition of aggregation [2] | nuclei count [2] | inhibition [3] | nuclei count [3] | fluorescence slope [4] | NADPH fluorescence slope [5] | fluorescence slope [6] | inhibition [7] | inhibition [8]
1 | COc1ccccc1-c1noc(-c2ccco2)n1 | 691 | 7.2% (inactive) | 16.8% (inactive) | 82.3% | 6% (inactive) | 101% | -0.554 (inactive) | -4.8e-05 (inactive) | 0.00616 (inactive) | -44.2% (inactive) | -96.7% (inactive)
2 | CN(C)S(=O)(=O)c1ccc(S(=O)(=O)Nc2ccc3c(c2)oc2ccccc23)cc1 | 414 | -7.9% (inactive) | -3.8% (inactive) | 107% | 4.6% (inactive) | 92% | -0.54 (inactive) | -5.2e-05 (inactive) | 0.00569 (inactive) | -8.93% (inactive) | -1.94% (inactive)
3 | C/C(=N\O)c1ccc2c3c([nH]c2c1)CCCC3 | 364 | -1.9% (inactive) | 6.7% (inactive) | 87.1% | -78.7% (inactive) | 96.4% | -0.532 (inactive) | -3.8e-05 (inactive) | 0.006 (inactive) | -28% (inactive) | -111% (inactive)
4 | CC(=O)Nc1ccc(Oc2cc(C#N)c(C#N)cc2N2CCCCCC2)cc1 | 305 | -7.7% (inactive) | -9.6% (inactive) | 91.5% | -62.5% (inactive) | 127% | -0.377 (inactive) | 2.3e-05 (inactive) | 0.00486 (inactive) | 13.8% (inactive) | 21.8% (inactive)
5 | Cc1cccc(-c2noc(CCC(=O)Nc3ccccc3)n2)c1 | 430 | 9.5% (inactive) | 7.6% (inactive) | 92.6% | 68.5% (inactive) | 140% | -0.289 (inactive) | -2.3e-05 (inactive) | 0.00559 (inactive) | -7.26% (inactive) | -4.8% (inactive)
6 | c1ccc2c(-c3nc(C4CCCCC4)no3)cc(-c3ccncc3)nc2c1 | 570 | -12.8% (inactive) | 17.4% (inactive) | 73.3% | 48.8% (inactive) | 58.9% | -0.535 (inactive) | -1.6e-05 (inactive) | 0.00839 (inactive) | 11.5% (inactive) | 1.56% (inactive)
7 | CCOC(=O)c1c(NC(=O)OC)sc(C(=O)N(C)C)c1C | 321 | -5.4% (inactive) | 1.3% (inactive) | 103% | 1.1% (inactive) | 115% | -0.312 (inactive) | -4.5e-05 (inactive) | 0.00682 (inactive) | 7.2% (inactive) | 14.6% (inactive)
8 | CC(C(=O)NC1CCCCCC1)N(c1ccccc1)S(C)(=O)=O (stereo not drawn) | 370 | 1.9% (inactive) | 4.5% (inactive) | 108% | -7.4% (inactive) | 97% | -0.548 (inactive) | -0.000126 (inactive) | 0.00352 (inactive) | 15.7% (inactive) | 3.26% (inactive)
9 | CC(C(=O)N1CC2(C)CC1CC(C)(C)C2)N1C(=O)c2ccccc2C1=O (stereo not drawn) | 239 | 5.1% (inactive) | 14.3% (inactive) | 99.8% | -114% (inactive) | 95.5% | -0.504 (inactive) | -5.6e-05 (inactive) | 0.00376 (inactive) | 20.7% (inactive) | 17.3% (inactive)
10 | CCOc1ccc(C2/C(=C(/O)c3ccccc3)C(=O)C(=O)N2CCCN(C)C)cc1OC (stereo not drawn) | 411 | -1.1% (inactive) | -13.7% (inactive) | 102% | -29.6% (inactive) | 92.2% | -0.446 (inactive) | -4.1e-05 (inactive) | 0.00491 (inactive) | 19.2% (inactive) | 15.1% (inactive)
11 | Cc1cccc(N2CCN(S(=O)(=O)c3ccc4c(c3)CCC(=O)N4)CC2C)c1 (stereo not drawn) | 322 | 4.7% (inactive) | 8.5% (inactive) | 123% | -29.6% (inactive) | 126% | -0.453 (inactive) | -0.00034 (inactive) | 0.00513 (inactive) | 10.8% (inactive) | 19.1% (inactive)
12 | COc1cc(NC(=O)Cc2nn(C)c(=O)c3ccccc23)cc(OC)c1 | 693 | -14.8% (inactive) | -21.4% (inactive) | 106% | -39% (inactive) | 108% | -0.585 (inactive) | -4.8e-05 (inactive) | 0.00514 (inactive) | -12.7% (inactive) | -56.4% (inactive)
13 | COC(=O)c1cc(Br)ccc1-c1ccc(/C=N/n2nnnc2N)o1 | 438 | 1% (inactive) | -4.4% (inactive) | 97.9% | -56% (inactive) | 111% | -0.531 (inactive) | -2.3e-05 (inactive) | 0.00728 (inactive) | 15.2% (inactive) | 24.4% (inactive)
14 | CCn1cc(C(=O)NCC2COc3ccccc3O2)c2cc(OC)c(OC)cc2c1=O (stereo not drawn) | 481 | -29.9% (inactive) | -6.2% (inactive) | 101% | -124% (inactive) | 116% | -0.481 (inactive) | -6.7e-05 (inactive) | 0.00554 (inactive) | 11.8% (inactive) | -1.62% (inactive)
15 | Cc1cccn2c(=O)c3cc(C#N)c(=O)n(CCCN4CCOCC4)c3nc12 | 519 | 1% (inactive) | 15.5% (inactive) | 71.7% | -24.9% (inactive) | 173% | -0.153 (inactive) | -1.6e-05 (inactive) | 0.00481 (inactive) | 11.2% (inactive) | 40.1% (inactive)
16 | CC(NC(=O)CSc1n[nH]c(=O)n1C1CC1)C12CC3CC(CC(C3)C1)C2 (stereo not drawn) | 563 | -23% (inactive) | -6.1% (inactive) | 101% | -5.1% (inactive) | 110% | -0.378 (inactive) | 8.6e-05 (inactive) | 0.00652 (inactive) | 7.91% (inactive) | 23.3% (inactive)
17 | COc1ccc(C2C3=C(CC(C)(C)CC3=O)Oc3ncn4nc(-c5cccnc5)nc4c32)cc1 (stereo not drawn) | 474 | 2.7% (inactive) | 2% (inactive) | 83.8% | -78.2% (inactive) | 144% | -0.327 (inactive) | -2.3e-05 (inactive) | 0.00713 (inactive) | -0.431% (inactive) | 17.2% (inactive)
18 | Cc1ccc(S(=O)(=O)Cc2ccc(C(=O)NCc3ccc4c(c3)OCO4)o2)cc1 | 592 | -1.9% (inactive) | -21.6% (inactive) | 86.7% | -16.5% (inactive) | 106% | -0.454 (inactive) | -9.9e-06 (inactive) | 0.00504 (inactive) | 9.39% (inactive) | 14.2% (inactive)
19 | O=C1CN(c2ccccc2F)C(=O)CN1c1ccccc1F | 330 | -2.3% (inactive) | -2.1% (inactive) | 97.5% | -61.6% (inactive) | 89.8% | -0.476 (inactive) | -3.1e-05 (inactive) | 0.00583 (inactive) | 14.9% (inactive) | 14.3% (inactive)
20 | CCNc1nc(NCC)n2c(SCc3nc4ccccc4c(=O)[nH]3)nnc2n1 | 554 | -3.9% (inactive) | 9.2% (inactive) | 84.7% | -31.4% (inactive) | 113% | -0.539 (inactive) | -0.000149 (inactive) | 0.00293 (inactive) | -0.856% (inactive) | -4.01% (inactive)
21 | CCOC(=O)N1CCN(S(=O)(=O)c2ccc(Br)s2)CC1 | 350 | -8.6% (inactive) | -13.3% (inactive) | 84.3% | -27.3% (inactive) | 98.6% | -0.553 (inactive) | -1.3e-06 (inactive) | 0.00427 (inactive) | 21.3% (inactive) | 11.6% (inactive)
22 | Cc1ccc(NC2c3ncccc3C(=O)N2C2CCCCC2)cc1C (stereo not drawn) | 465 | 0.7% (inactive) | -11.9% (inactive) | 119% | -28% (inactive) | 102% | -0.276 (inactive) | -8.5e-06 (inactive) | 0.00562 (inactive) | 1.86% (inactive) | 7.53% (inactive)
23 | O=C(NCc1n[nH]c(=S)n1-c1ccc(F)cc1)c1ccco1 | 711 | -16.8% (inactive) | -0.3% (inactive) | 102% | -72.4% (inactive) | 126% | -0.463 (inactive) | -2.7e-05 (inactive) | 0.00529 (inactive) | 12.1% (inactive) | 13.9% (inactive)
24 | COc1ccc(C2C(C(=O)c3sc(C)nc3C)=C(O)C(=O)N2CCN2CCOCC2)cc1 (stereo not drawn) | 438 | 4.5% (inactive) | 0.7% (inactive) | 107% | 31.3% (inactive) | 84.8% | -0.531 (inactive) | -5.5e-05 (inactive) | 0.00651 (inactive) | 4% (inactive) | 1.15% (inactive)
25 | CCCN(CCC)S(=O)(=O)c1ccc(C(=O)Nc2nnc(-c3cccc(OC)c3)o2)cc1 | 345 | 1.4% (inactive) | 13.6% (inactive) | 92.5% | 38.1% (inactive) | 107% | -0.5 (inactive) | -0.000148 (inactive) | 0.0064 (inactive) | 27.3% (inactive) | 23.2% (inactive)
26 | Cc1c(C(=O)OC(C)C)[nH]c2c1C(=O)CCC2 | 437 | -3.5% (inactive) | 15.4% (inactive) | 86.8% | 54.6% (inactive) | 99% | -0.592 (inactive) | -3.8e-05 (inactive) | 0.00589 (inactive) | -15.8% (inactive) | -50.8% (inactive)
27 | CC(C)(C)C1=C[C@@H](CO)C[C@@H](CO)C1 | 734 | -3.5% (inactive) | -19.6% (inactive) | 103% | -25.8% (inactive) | 138% | -0.391 (inactive) | -0.000123 (inactive) | 0.00843 (inactive) | 10.7% (inactive) | 23.8% (inactive)
28 | COc1ccccc1S(=O)(=O)n1cc(Cc2ccccc2)c(N)n1 | 341 | -21.8% (inactive) | 0.9% (inactive) | 89% | -28.1% (inactive) | 114% | -0.493 (inactive) | -1.1e-05 (inactive) | 0.0055 (inactive) | 3.66% (inactive) | 31.1% (inactive)
